High-throughput results deposited in PubChem by several laboratories.
This is a sample that favours compounds with a hit; in the whole collection about 3.1% have one here.
ATG4B inh: ATG4B protease inhibitors, primary screen, biochemical, fluorescence, uHTS; inhibition, % at 8.33 µM; AID 504462, 2011; Cysteine protease ATG4B (Homo sapiens), Q9Y4P1; 340,000 tested, 0.51% active; ATG4B cleavage of LC3-PLA2, NBD-HPC fluorescence, 1 h; in the data active = inhibition above about 40%
MBD2 DNA inh: inhibitors of MBD2 binding to methylated DNA, primary screen, biochemical, TR-FRET, DNA-binding domain, human | Methyl-CpG-binding domain protein 2 (Homo sapiens), Q9UBB5 | MBD2 binding to methylated oligonucleotide | inhibition, % at 4.4 µM | 370,000 tested, 0.31% active | AID 686964, 2013; in the data active = inhibition above about 13%
Target sequence (Q9UBB5 whole entry, looked up, the tested form may be a part): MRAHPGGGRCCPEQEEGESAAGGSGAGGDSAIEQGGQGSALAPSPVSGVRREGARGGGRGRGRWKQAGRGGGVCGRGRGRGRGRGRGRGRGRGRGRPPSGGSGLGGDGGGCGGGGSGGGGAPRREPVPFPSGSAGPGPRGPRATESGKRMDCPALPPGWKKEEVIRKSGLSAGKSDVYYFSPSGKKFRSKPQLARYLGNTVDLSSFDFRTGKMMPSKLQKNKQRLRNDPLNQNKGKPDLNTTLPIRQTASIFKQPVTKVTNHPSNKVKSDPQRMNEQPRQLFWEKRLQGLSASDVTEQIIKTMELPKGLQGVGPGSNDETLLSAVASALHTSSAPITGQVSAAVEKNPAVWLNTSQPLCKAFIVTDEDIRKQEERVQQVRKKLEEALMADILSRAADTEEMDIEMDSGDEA
rCAG RNA binder: binders of r(CAG) RNA repeats, primary screen, biochemical, fluorescence | inhibition, % at 3 µM | 370,000 tested, 1.3% active | r(CAG) RNA repeat, TO-PRO-1 dye displacement fluorescence;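 active = inhibition above the plate cutoff, the mean of all test compounds on that plate plus 3 SD, cut at about 35% in these data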;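 note: higher means more dye released from RNA so lower well fluorescence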
CSN deneddyl inh: inhibitors of CSN-mediated cullin deneddylation, primary screen, biochemical, fluorescence polarization, uHTS; 360,000 tested, 0.38% active; inhibition, % at 12.5 µM; Purified CSN, SCF-Nedd8-OG deneddylation; COP9 signalosome complex subunit 5 (Homo sapiens), Q92905;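 active = pattern-corrected inhibition above about 35%, with an unprinted fluorescence ratio check between 0.5 and 1.5, limit read from the data, passing the limit was not always enough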
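Assay system: purified human Csn5 enzyme expressed in HEK293T cells; Input: 0.24 nM Csn5 enzyme, final concentration; Reagent: 10 nM SCFSkp2-Nedd8OG; Compound dosing: 12.5 µM single point; Times: reaction 90 min, room temperature; Technique: fluorescence polarization readout.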
LEDGF integ inh: blockers of LEDGF/p75-dependent integrase strand transfer – biochemical, TR-FRET, high throughput, primary screen; 370,000 tested, 0.64% active; inhibition, % at 3.7 µM; HIV-1 integrase (with human LEDGF/p75); TR-FRET IN-LEDGF/p75 DNA integration, Eu/Cy5;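 active = inhibition above the screen-wide mean plus 3 SD, cut at about 13% in these data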;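 note: signal is the Cy5 over europium emission ratio at 671 and 618 nm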
UHRF1 MBD2 ctr: UHRF1 methylated DNA binding inhibitors, primary screen, counter-screen for MBD2 inhibitor project, biochemical, TR-FRET, human UHRF1, single concentration. UHRF1 binding to methylated oligo. 370,000 tested, 0.75% active. E3 ubiquitin-protein ligase UHRF1 (Homo sapiens), Q96T88. inhibition, % at 4.4 µM;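 note: UHRF1 SRA domain binding a hemimethylated CpG hairpin DNA probe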
UHRF1 ctr MBD2: UHRF1 methylated DNA binding inhibitors, counter-screen for MBD2 inhibitor project, biochemical, TR-FRET, human UHRF1. shares compounds with MBD2 DNA inh. UHRF1 binding to methylated oligonucleotide. inhibition, % at 4.4 µM. 1,000 tested, 25% active. AID 720530, 2013;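 note: UHRF1 SRA domain binding a labeled hemimethylated CpG hairpin DNA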
MBD2 confirm: inhibitors of MBD2 binding to methylated DNA, confirmation, biochemical, TR-FRET, DNA-binding domain, human | shares compounds with MBD2 DNA inh | TR-FRET MBD2-DBD binding to methylated oligonucleotide | inhibition, % at 4.4 µM | 1,000 tested, 26% active | AID 720531, 2013; in the data active = inhibition above about 14%
Hits are given with their value; 0 = inactive; - = not tested or not shown. Cut-off read from the data, not from the text of the source, unless noted: active = inhibition above about 21%; inactive = the rest.

SMILES	ATG4B inh	MBD2 DNA inh	rCAG RNA binder	CSN deneddyl inh	LEDGF integ inh	UHRF1 MBD2 ctr	UHRF1 ctr MBD2	MBD2 confirm
Cc1cccc(OCCCC(=O)Nc2ccc(S(=O)(=O)Nc3ncccn3)cc2)c1C	0	0	0	0	0	0	-	-
Cc1cc(-c2cc(NC(=O)Cc3c[nH]c4ccccc34)ccc2Nc2cccnc2)ccc1F	-	0	0	-	0	0	-	-
CC(Sc1nnc(CN2CCCC2)n1Cc1ccccc1)C(=O)Nc1ccccc1 (stereo unspecified)	0	34.1	0	0	0	0	0	0
Cc1cc(S(=O)(=O)NCC(c2ccccc2)c2ccccc2)ccc1-n1cnnn1	0	14	0	0	0	0	0	0
CN(CCOC(=O)c1occ2ccccc12)C1CN(Cc2cn(Cc3ccccc3Cl)nn2)S(=O)(=O)C1 (stereo unspecified)	-	0	0	-	0	0	-	-
CS(=O)(=O)Cc1cc(N2CCCC2)nc(-c2ccccc2)n1	0	20	0	0	0	0	0	0
CC(Oc1ccccc1Cl)C(=O)/C=C/N(C)C (stereo unspecified)	0	17.5	0	0	0	0	0	0
COC(=O)c1c(NC(C)=O)sc2c1CCCC2	0	0	0	0	0	0	-	-
NCCNC(=O)Cn1c(=O)c2c3c(sc2n(Cc2ccccc2)c1=O)CCCC3	0	0	0	0	0	0	-	-
CCN1C(=O)CC(N2CCC(C(=O)N3CCOCC3)CC2)C1=O (stereo unspecified)	0	15	0	0	0	23	0	0
Cc1ccc(N(CN2CCCC2=O)C(=O)c2ccccc2)cc1	0	17	0	0	0	0	0	0
COc1ccc(N(C)S(=O)(=O)c2cccc(C(=O)OCC(=O)N(C)c3ccccc3)c2)cc1	0	16	0	0	0	0	0	0
COc1cc(/C=N/NS(=O)(=O)c2ccc(C)cc2)ccc1OCc1cccc(C(=O)O)c1	0	0	0	0	0	0	-	-
Cc1ccc(NC(=O)CN(C)C(=O)CNC(=O)c2sc3ccccc3c2Cl)cc1	0	50	0	0	0	0	0	0
CCN(CC)CCCNc1nc2cc(OC)c(OC)cc2c2nc(-c3cccnc3)nn12	0	69	0	0	0	68	81	78
O=C(NCc1ccccn1)c1c(-c2ccccc2)sc2ccccc12	0	16.0	0	0	0	22.3	0	0
Cc1ccc(Cn2cc(CN3[C@@H](CC(C)C)COc4cccc(F)c4S3(=O)=O)nn2)cc1	-	0	0	-	0	0	-	-
Cc1ccc(C2NC(=S)NC3=C2C(=O)CCC3)cc1 (stereo unspecified)	0	14	0	0	0	24	0	0
CC(C)CNC(=O)OCc1cn(Cc2cccc(F)c2F)nn1	-	0	0	-	0	0	-	-
COC(=O)C1CN(Cc2cn(CCOC(C)=O)nn2)CCS(=O)(=O)N1Cc1ccc(OC)cc1 (stereo unspecified)	-	0	0	-	0	0	-	-
O=c1ccc2[n+]([O-])c3ccc(O)cc3oc-2c1	0	28	0	0	61	78	73	31
CCOC(=O)N1CCN(C(=O)c2ccc(C#CC3(O)CCCCC3)cc2)CC1	0	15	0	0	0	26	0	0
